Results from ChEMBL document CHEMBL1140167, “Meroditerpenoids from the brown alga Sargassum siliquastrum” (J Nat Prod, 2008).
Converted amounts (≈) assume the structure as drawn.

Assays:
[1] = test system: Radical scavenging activity; test: Antioxidant activity assessed as DPPH radical scavenging activity; format: functional
Outline: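 DPPH radical-scavenging test; activity expressed as RC50, reported in µg/mL.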

[2] = Inhibition of Staphylococcus aureus sortase A
[3] = target: Isocitrate lyase (Candida albicans, UniProt Q9P8Q7); test: Inhibition of Candida albicans isocitrate lyase
Chain of Isocitrate lyase (Q9P8Q7 whole entry): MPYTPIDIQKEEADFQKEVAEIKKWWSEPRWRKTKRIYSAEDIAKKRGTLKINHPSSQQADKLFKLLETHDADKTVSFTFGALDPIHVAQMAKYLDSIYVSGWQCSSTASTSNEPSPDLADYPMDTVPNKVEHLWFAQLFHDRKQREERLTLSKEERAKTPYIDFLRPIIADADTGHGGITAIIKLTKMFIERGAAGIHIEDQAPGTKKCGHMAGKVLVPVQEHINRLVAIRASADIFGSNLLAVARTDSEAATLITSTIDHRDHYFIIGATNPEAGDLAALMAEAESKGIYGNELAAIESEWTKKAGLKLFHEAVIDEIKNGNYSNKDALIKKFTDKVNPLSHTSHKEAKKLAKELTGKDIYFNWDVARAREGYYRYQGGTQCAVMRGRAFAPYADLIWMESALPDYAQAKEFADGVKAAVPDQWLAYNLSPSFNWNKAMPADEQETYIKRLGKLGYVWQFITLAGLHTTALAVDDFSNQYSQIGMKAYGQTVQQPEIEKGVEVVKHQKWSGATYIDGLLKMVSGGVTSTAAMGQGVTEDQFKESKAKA

Compound | RC50 [1] | IC50 [2] | IC50 [3]
COC(=O)CC1(C/C=C(\C)CC/C=C(\C)CC/C=C(\C)[C@@H](O)[C@@H](O)C=C(C)C)CC(=O)C=CC1=O (some centres not stated) | > 300 µg/mL | 23 µg/mL (≈ 47.3 µM) | 
C=CC(C)(CC/C=C(\C)CC/C=C(\C)[C@H](O)C(=O)C=C(C)C)Oc1ccc(O)cc1CC(=O)OC (some centres not stated) | 14.7 µg/mL | > 200 µg/mL | 103 µM
COC(=O)Cc1cc(O)cc(C/C=C(/C)CCC(=O)C(C)CC/C=C(\C)C[C@H](O)C=C(C)C)c1O (some centres not stated) | 0.1 µg/mL | 23 µg/mL (≈ 47.3 µM) | 
CC(C)=CCC/C(=C/CC/C(C)=C/CC/C(C)=C/Cc1cc(O)cc(C)c1O)C(=O)O [SARGAHYDROQUINOIC ACID] | 0.17 µg/mL | > 200 µg/mL | 117 µM
C=CC(C)(CC/C=C(\C)CCCC(C)C(O)/C=C/C(=C)C)Oc1ccc(O)cc1CC(=O)OC (configuration not stated) | 12.4 µg/mL | > 200 µg/mL | 106 µM
COC(=O)Cc1cc(O)cc(C/C=C(/C)CC/C=C(\C)CC/C=C(\C)[C@@H](O)[C@@H](O)C=C(C)C)c1O [ISONAHOCOL D1] | 0.13 µg/mL | 23 µg/mL (≈ 47.3 µM) | 
C=CC(C)(CC/C=C(\C)CCCC(C)[C@@H](O)C(=O)C=C(C)C)Oc1ccc(O)cc1CC(=O)OC (some centres not stated) | 17.2 µg/mL | > 200 µg/mL | 
COC(=O)Cc1cc(O)cc(C/C=C(\C)CC/C=C(\C)CC/C=C(\C)C(=O)[C@@H](O)C=C(C)C)c1O | 0.31 µg/mL | 23 µg/mL (≈ 47.5 µM) | 
C=CC(C)(CC/C=C(\C)CC/C=C(\C)[C@@H](O)[C@H](O)C=C(C)C)Oc1ccc(O)cc1CC(=O)OC (some centres not stated) [NAHOCOL D2] | 12.4 µg/mL | > 200 µg/mL | 
C=CC(C)(CC/C=C(\C)CC/C=C(/C)[C@H](O)C(=O)C=C(C)C)Oc1ccc(O)cc1CC(=O)OC (some centres not stated) | 23.2 µg/mL | > 200 µg/mL | 103 µM
C=CC(C)(CC/C=C(\C)CC/C=C(\C)C(=O)[C@@H](O)C=C(C)C)Oc1ccc(O)cc1CC(=O)OC (some centres not stated) | 12.6 µg/mL | > 200 µg/mL | 103 µM
C=CC(C)(CC/C=C(\C)CC/C=C(\C)[C@@H](O)[C@@H](O)C=C(C)C)Oc1ccc(O)cc1CC(=O)OC (some centres not stated) [NAHOCOL D1] | 18.5 µg/mL | > 200 µg/mL | 
CC(C)=CC(O)C(=O)/C(C)=C/CC/C(C)=C/CCC(C)(O)CCc1cc(O)cc(C)c1O (configuration not stated) | 0.24 µg/mL | > 200 µg/mL | 112 µM
C=CC(C)(CC/C=C(\C)CCCC(C)C(=O)[C@H](O)C=C(C)C)Oc1ccc(O)cc1CC(=O)OC (some centres not stated) [NAHOCOL A1] | 12.7 µg/mL | > 200 µg/mL | 
COC(=O)Cc1cc(O)cc(C/C=C(\C)CC/C=C(\C)CCCC(C)C(=O)[C@@H](O)C=C(C)C)c1O (some centres not stated) | 0.3 µg/mL | 23 µg/mL (≈ 47.3 µM) | 
COC(=O)Cc1cc(O)cc(C/C=C(/C)CC/C=C(\C)CC/C=C(\C)C(=O)[C@@H](O)C=C(C)C)c1O | 0.33 µg/mL | 23 µg/mL (≈ 47.5 µM) | 
C=CC(C)(CC/C=C(\C)C[C@@H]1C=C(C)C(=O)[C@H]1C=C(C)C)Oc1ccc(O)cc1CC(=O)OC (some centres not stated) | 11.7 µg/mL | > 200 µg/mL | 107 µM
COC(=O)Cc1cc(O)cc(C/C=C(\C)CC/C=C(\C)CC/C=C(\C)[C@@H](O)[C@@H](O)C=C(C)C)c1O [ISONAHOCOL D2] | 0.12 µg/mL | 23 µg/mL (≈ 47.3 µM) | 
C=CC(C)(CC/C=C(\C)CCCC(C)C(O)C(=O)C=C(C)C)Oc1ccc(O)cc1CC(=O)OC (configuration not stated) | 9.12 µg/mL | > 200 µg/mL | 
C=CC(C)(CC/C=C(\C)CCCC(C)C(=O)[C@@H](O)C=C(C)C)Oc1ccc(O)cc1CC(=O)OC (some centres not stated) [NAHOCOL A] | 11.3 µg/mL | > 200 µg/mL | 
